The target in data set [1] is T1, Patatin-like phospholipase domain-containing protein 2 (Mus musculus, UniProt Q8BJ56).
T1 sequence (Q8BJ56 whole entry): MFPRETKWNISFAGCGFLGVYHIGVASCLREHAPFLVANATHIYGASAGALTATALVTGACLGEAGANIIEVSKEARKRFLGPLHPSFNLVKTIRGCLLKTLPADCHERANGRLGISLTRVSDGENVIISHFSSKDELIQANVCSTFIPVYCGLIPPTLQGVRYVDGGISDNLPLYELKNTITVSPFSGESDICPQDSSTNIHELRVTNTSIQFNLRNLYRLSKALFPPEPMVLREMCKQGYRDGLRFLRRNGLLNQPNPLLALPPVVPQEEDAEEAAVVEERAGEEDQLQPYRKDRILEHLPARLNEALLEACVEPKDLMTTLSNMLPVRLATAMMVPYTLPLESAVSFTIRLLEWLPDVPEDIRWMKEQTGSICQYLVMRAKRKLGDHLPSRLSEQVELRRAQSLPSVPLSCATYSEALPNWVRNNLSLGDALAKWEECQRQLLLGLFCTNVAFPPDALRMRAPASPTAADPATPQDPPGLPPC
The data set can be described thus: Inhibition of mouse recombinant ATGL expressed in African green monkey COS7 cells assessed as reduction in triglyceride hydrolase activity using radio-labelled triolein substrate incubated for 1 hr by liquid scintillation counting. It counts as cell-based, COS-7.

Data set [2] concerns Adipose tissue. The data set can be described thus: Inhibition of lipolysis in wild type mouse white adipose tissue fat pads assessed as reduction in fatty acids release at 10 to 200 uM. It counts as functional, tissue-based.
Data set [3] concerns Adipose tissue. The data set can be described thus: Inhibition of lipolysis in adipose triglyceride lipase knock out mouse white adipose tissue fat pads assessed as reduction in fatty acids release at 10 to 200 uM. Format: functional, tissue-based.
In data set [4] the test system is Adipose tissue. The data set can be described thus: Inhibition of lipolysis in hormone-sensitive lipase knock out mouse white adipose tissue fat pads assessed as reduction in fatty acids release at 10 to 200 uM. Format: functional, tissue-based.
For data set [5], the target named is T2, Monoglyceride lipase (Homo sapiens) (UniProt Q99685).
T2 sequence (whole entry): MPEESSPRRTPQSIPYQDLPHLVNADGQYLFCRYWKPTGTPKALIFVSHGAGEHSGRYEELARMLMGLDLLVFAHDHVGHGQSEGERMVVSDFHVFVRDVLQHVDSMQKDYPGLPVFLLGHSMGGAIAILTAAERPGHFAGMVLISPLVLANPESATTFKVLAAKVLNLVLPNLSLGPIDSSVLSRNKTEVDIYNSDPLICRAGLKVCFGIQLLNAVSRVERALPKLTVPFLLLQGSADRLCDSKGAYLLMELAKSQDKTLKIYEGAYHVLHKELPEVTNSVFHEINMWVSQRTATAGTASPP
The data set can be described thus: Inhibition of monoglyceride lipase (unknown origin) at 100 uM incubated for 1 hr.

Data set [6] deals with T3, Lipoprotein lipase (Homo sapiens) (UniProt P06858).
T3 sequence (whole entry): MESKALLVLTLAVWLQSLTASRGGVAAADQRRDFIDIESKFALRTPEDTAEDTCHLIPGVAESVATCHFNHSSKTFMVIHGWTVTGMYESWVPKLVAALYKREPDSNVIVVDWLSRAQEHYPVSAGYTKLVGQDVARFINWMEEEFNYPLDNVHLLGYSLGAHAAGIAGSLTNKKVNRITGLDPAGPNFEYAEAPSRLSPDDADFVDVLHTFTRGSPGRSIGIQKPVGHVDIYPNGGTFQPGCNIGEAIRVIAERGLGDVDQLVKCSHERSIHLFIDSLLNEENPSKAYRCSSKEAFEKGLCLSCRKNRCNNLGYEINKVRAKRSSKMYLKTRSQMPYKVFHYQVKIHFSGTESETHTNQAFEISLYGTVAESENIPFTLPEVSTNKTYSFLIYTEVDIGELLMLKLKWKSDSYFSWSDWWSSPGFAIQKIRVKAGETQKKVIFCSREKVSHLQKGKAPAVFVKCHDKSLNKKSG
The data set can be described thus: Inhibition of lipoprotein lipase (unknown origin) at 100 uM incubated for 1 hr. The essentials:
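Purified recombinant LPL (2 μl) was incubated with radiolabelled triolein emulsion, with or without inhibitor, for 1 h at 37 °C. The emulsion was prepared at 330 μM triolein with PC/PI in pH 7.0 phosphate and 5% BSA. Liberated fatty acids were extracted into the alkaline upper phase and quantified by liquid scintillation counting.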

The nature of data set [7]: Toxicity in mouse AML-12 cells at 1 to 200 uM by Tox4 test. As to conditions: aml-12, 200 µM. Format: cell-based.
Data set [8] deals with T4, Patatin-like phospholipase domain-containing protein 2 (Mus musculus) (UniProt Q8BJ56).
T4 sequence (whole entry): T1 sequence (Q8BJ56 whole entry)
The data set can be described thus: Inhibition of mouse recombinant ATGL expressed in African green monkey COS7 cells assessed as reduction in triglyceride hydrolase activity at 200 uM using radio-labelled triolein substrate incubated for 1 hr by liquid scintillation counting. Format: cell-based. As to conditions: COS-7. The method in brief: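 Lysate (20 μg protein) of COS-7 cells transfected with murine ATGL DNA, sonicated in pH 7.0 sucrose/EDTA/DTT/protease-inhibitor buffer and cleared at 1000×g. Mixed 1:1 with radiolabelled triolein emulsion (prepared at 330 μM, 40,000 cpm/nmol, PC/PI, 100 mM potassium phosphate pH 7.0, 5% FA-free BSA) ± 200 μM inhibitor for 1 h at 37 °C. Released FA counted by scintillation after methanol/chloroform/heptane extraction at pH 10.5.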

SMILES strings stand for the structures. Activity calls are given as the source filed them. The calls are words filed in the database; no cut-off is given here.

What is called IC50 is the concentration at which inhibition is half-maximal.

Turning to `Oc1ccccc1/C=N/N1CCN(c2ccccc2)CC1`, the IC50 in data set [1] was 75 µM.

As to `COc1cc(OC)c(OC)cc1/C=N/N1CCN(c2ccccc2)CC1`, the concentration for half-maximal inhibition (IC50) in data set [1] was > 200 µM.

With `Cc1ccc(/C=N/N2CCN(c3ccccc3)CC2)cc1`, in data set [1], the IC50 was > 200 µM.

For `C(=N\N1CCN(c2ccccc2)CC1)/c1cccnc1`, the IC50 in data set [1] is > 200 µM.

`C(=N\N1CCN(c2ccccc2)CC1)/c1ccncc1`: the IC50 in data set [1] stood at 140 µM.

For `Oc1ccc(/C=N/N2CCN(CCc3ccccc3)CC2)c(O)c1`, in data set [1], the half-inhibitory concentration (IC50) was > 200 µM.

On to `C(=N\N1CCN(c2ccccc2)CC1)/c1cccc2ccccc12`, for which, in data set [1], the half-maximal inhibitory concentration (IC50) stood at 200 µM.

Consider `Oc1ccc(/C=N/N2CCN(c3ccccc3)CC2)c(O)c1`, for which the inhibition entry in the data set with Adipose tissue [2], in the data set on Adipose tissue [3] and with Adipose tissue [4] was “Active” in each case. Moreover, the inhibition result in data set [5] and in data set [6] was “inactive” each time. Further, the Activity entry in data set [7] was “Toxic”.

For the molecule `Cc1cccc(N2CCN(/N=C/c3ccc(O)cc3O)CC2)c1`, the concentration for half-maximal inhibition (IC50) in data set [1] was > 200 µM.

Regarding `Oc1ccc(/C=N/N2CCCN(c3ccccc3)CC2)c(O)c1`, the IC50 in data set [1] was > 200 µM.

On to `Oc1ccc(/C=N/N2CCN(C3CCCCC3)CC2)c(O)c1`, for which, in data set [1], the IC50 was > 200 µM.

For the molecule `Clc1ccc(/C=N/N2CCN(c3ccccc3)CC2)c(Cl)c1`, the IC50 in data set [1] is > 200 µM.

Regarding `C(=N\N1CCN(c2ccccc2)CC1)/c1ccccn1`, the IC50 in data set [1] was > 200 µM.

With `Oc1ccc(/C=N/N2CCN(c3ccccc3)CC2)cc1`, the half-inhibitory concentration (IC50) in data set [1] came to 50 µM.

For `Oc1ccc(/C=N/N2CCN(Cc3ccccc3)CC2)c(O)c1`, in data set [1], the IC50 was > 200 µM.

For `C(=N\N1CCN(c2ccccc2)CC1)/c1ccc2ccccc2c1`, the IC50 in data set [1] is > 200 µM.

For `N#Cc1ccccc1/C=N/N1CCN(c2ccccc2)CC1`, the IC50 in data set [1] was 120 µM. Moreover, the Efficacy in data set [8] came to 60%.

As to `O=c1[nH]c2ccc(/C=N/N3CCN(c4ccccc4)CC3)cc2[nH]1`, the IC50 in data set [1] is > 200 µM.

On to `Oc1ccc(/C=N/N2CCN(c3ccncc3)CC2)c(O)c1`, for which, in data set [1], the IC50 is > 200 µM.

On to `COc1ccc(/C=N/N2CCN(c3ccccc3)CC2)cc1O`, for which the half-maximal inhibitory concentration (IC50) in data set [1] was determined as 80 µM.

On to `Oc1cccc(/C=N/N2CCN(c3ccccc3)CC2)c1`, for which, in data set [1], the IC50 came out at 70 µM.

In the case of `Oc1ccc(CN2CCN(c3ccccc3)CC2)cc1O`, the IC50 in data set [1] was > 200 µM.

For `C(=N\N1CCN(c2ccccc2)CC1)/c1cccc(Oc2ccccc2)c1`, the IC50 in data set [1] was > 200 µM. In data set [8], the Efficacy was 24%.

On to `Oc1ccc(/C=N/N2CCN(c3ccccc3)CC2)cc1O`, for which the inhibition result in the data set on Adipose tissue [2], in the data set with Adipose tissue [3] and with Adipose tissue [4] was “Active” in each case.

As to `C(=N\N1CCN(c2ccccc2)CC1)/c1ccc2c(c1)OCCO2`, in data set [1], the IC50 is > 200 µM.

Turning to `COc1cc(/C=N/N2CCN(c3ccccc3)CC2)ccc1O`, the IC50 in data set [1] is 60 µM.

For `CN(CCO)c1ccc(/C=N/N2CCN(c3ccccc3)CC2)cc1`, in data set [1], the IC50 was > 200 µM.

Turning to `CCOC(=O)c1nn(-c2ccc(N(C)C)cc2)cc1O`, the IC50 in data set [1] turned out to be 120 µM.

As for `COc1ccc(NC(=O)N2CCN(c3ccccc3)CC2)cc1OC`, the IC50 in data set [1] was > 200 µM.

`CN(C)c1ccc(/C=N/N2CCN(c3ccccc3)CC2)cc1`: the IC50 in data set [1] is > 200 µM.

For `C(=N\N1CCN(c2ccccc2)CC1)/C1CCCCC1`, the IC50 in data set [1] was 200 µM.

For the molecule `O=[N+]([O-])c1ccccc1/C=N/N1CCN(c2ccccc2)CC1`, the IC50 in data set [1] turned out to be 180 µM.

In the case of `Clc1ccc(/C=N/N2CCN(c3ccccc3)CC2)cc1Cl`, in data set [1], the IC50 was > 200 µM.

Regarding `COc1ccc(C(=O)NN2CCN(c3ccccc3)CC2)cc1OC`, the IC50 in data set [1] was > 200 µM.

As to `Brc1ccccc1/C=N/N1CCN(c2ccccc2)CC1`, the IC50 in data set [1] is > 150 µM.

Regarding `Oc1ccc(/C=N/N2CCN(C3CCCC3)CC2)c(O)c1`, the 50% inhibitory concentration (IC50) in data set [1] was > 200 µM.

Regarding `CCCC/C=N/N1CCN(c2ccccc2)CC1`, in data set [1], the IC50 is > 200 µM.

Take `Oc1ccc(/C=N/N2CCC(Cc3ccccc3)CC2)c(O)c1`: the IC50 in data set [1] was > 200 µM.

Regarding `COc1ccc(/C=N/N2CCN(c3ccccc3)CC2)cc1OC`, the IC50 in data set [1] worked out at 100 µM.

Regarding `C(=N\N1CCN(c2ccccc2)CC1)/c1ccc2ccccc2n1`, the IC50 in data set [1] is > 200 µM.

As for `COc1cc(/C=N/N2CCN(c3ccccc3)CC2)cc(OC)c1OC`, the IC50 in data set [1] was > 200 µM.

As to `CCC/C=C/C=N/N1CCN(c2ccccc2)CC1`, the IC50 in data set [1] is > 200 µM.

In the case of `C1=C(/C=N/N2CCN(c3ccccc3)CC2)CCCC1`, the IC50 in data set [1] turned out to be 130 µM.

As to `C(=N\N1CCN(c2ccccc2)CC1)/c1ccc2c(c1)OCO2`, the IC50 in data set [1] was > 200 µM.

Take `CC(=O)Nc1ccc(/C=N/N2CCN(c3ccccc3)CC2)cc1`: the IC50 in data set [1] was > 200 µM.

As for `CCCOc1cccc(/C=N/N2CCN(c3ccccc3)CC2)c1`, the 50% inhibitory concentration (IC50) in data set [1] is > 200 µM. The Efficacy in data set [8] came out at 14%.

The record behind these values is ChEMBL document CHEMBL3425459, “Structure-activity studies in the development of a hydrazone based inhibitor of adipose-triglyceride lipase (ATGL)” (Bioorg Med Chem, 2015).
